Measurements from ChEMBL document CHEMBL1938318, “Design, synthesis and evaluation of novel molecules with a diphenyl ether nucleus as potential antitubercular agents” (Bioorg Med Chem Lett, 2012).
≈ marks a conversion by molar mass, not a printed value.

Tests used:
[1] = test system: Mycobacterium tuberculosis; test: Antitubercular activity against Mycobacterium tuberculosis H37Rv after 7 to 11 days by microdilution method; type: functional
Summary of the method: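 M. tuberculosis H37Rv grown in Middlebrook 7H9 with OADC, diluted in 7H9-OADC to 10⁴ CFU/mL and added to serial compound dilutions in 96-well microdilution plates. Incubated at 37 °C in humidified incubator, growth scored visually. MIC = lowest concentration with growth similar to 10 CFU inoculum-only well; isoniazid positive control.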

[2] = Growth inhibition of human HepG2 cells at 20 uM after 48 hrs by MTT assay; type: cell-based; conditions: read-out: GI
Summary of the method: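 Cells seeded at 2500/well, cultured 24 h, then exposed to compound at 20 μM for 48 h. MTT (20 μL of 5 mg/ml stock) added for 2.5 h at 37 °C. Supernatant removed, formazan dissolved in DMSO with 15–20 min shaking, absorbance read at 570 nm. Inhibitory rate is the mean of three independent experiments.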

SMILES	MIC [1]	MIC90 [1]	inhibition at 48 h, 20 µM [2]
O=C(Cc1cccc(Oc2ccccc2)c1)NC(c1ccccc1)c1ccccc1	32 µg/mL (≈ 81.3 µM)	8 µg/mL (≈ 20.3 µM)	4.84%
O=C(Cc1cccc(Oc2ccccc2)c1)Nc1cccc(Cl)c1	32 µg/mL (≈ 94.7 µM)	16 µg/mL (≈ 47.4 µM)	7.95%
O=C(Nc1cccc(Cl)c1)c1cccc(Oc2ccccc2)c1	32 µg/mL (≈ 98.8 µM)	16 µg/mL (≈ 49.4 µM)	7.07%
O=C(Cc1cccc(Oc2ccc(F)cc2)c1)Nc1cccc(Cl)c1	32 µg/mL (≈ 89.9 µM)	16 µg/mL (≈ 45 µM)	23.5%
O=C(Cc1cccc(Oc2ccccc2)c1)Nc1ccc(Br)cc1Cl	32 µg/mL (≈ 76.8 µM)	16 µg/mL (≈ 38.4 µM)	12.8%
O=C(Nc1cccc(Cl)c1)c1ccc(Oc2ccccc2)cc1	32 µg/mL (≈ 98.8 µM)	16 µg/mL (≈ 49.4 µM)	29.2%
O=C(CCc1cccc(Oc2ccccc2)c1)Nc1cccc(Cl)c1	32 µg/mL (≈ 91 µM)	16 µg/mL (≈ 45.5 µM)	25.1%
COc1ccc(NC(=O)Cc2cccc(Oc3ccccc3)c2)c(OC)c1	32 µg/mL (≈ 88.1 µM)	–	4.11%
O=C(Cc1cccc(Oc2ccc(Cl)cc2)c1)Nc1cccc(Cl)c1	32 µg/mL (≈ 86 µM)	16 µg/mL (≈ 43 µM)	27.1%
O=C(Cc1cccc(Oc2ccccc2)c1)Nc1nccs1	32 µg/mL (≈ 103 µM)	16 µg/mL (≈ 51.6 µM)	39.9%
O=C(CCCc1cccc(Oc2ccccc2)c1)Nc1cccc(Cl)c1	32 µg/mL (≈ 87.5 µM)	16 µg/mL (≈ 43.7 µM)	–
O=C(Cc1cccc(Oc2ccccc2)c1)Nc1ccc([N+](=O)[O-])cc1	32 µg/mL (≈ 91.9 µM)	8 µg/mL (≈ 23 µM)	36.4%
O=C(Cc1cccc(Oc2ccccc2)c1)Nc1ccc(Br)cc1	64 µg/mL (≈ 167 µM)	16 µg/mL (≈ 41.9 µM)	15.7%
N#Cc1ccccc1NC(=O)Cc1cccc(Oc2ccccc2)c1	32 µg/mL (≈ 97.5 µM)	–	19.1%
COc1ccc2nc(NC(=O)Cc3cccc(Oc4ccccc4)c3)sc2c1	16 µg/mL (≈ 41 µM)	8 µg/mL (≈ 20.5 µM)	4.29%
O=C(Cc1cccc(Oc2ccccc2)c1)Nc1cccc([N+](=O)[O-])c1	32 µg/mL (≈ 91.9 µM)	16 µg/mL (≈ 45.9 µM)	0.95%
O=C(Cc1cccc(Oc2ccccc2)c1)Nc1cccc2ccccc12	64 µg/mL (≈ 181 µM)	32 µg/mL (≈ 90.5 µM)	3.31%
O=C(Cc1cccc(Oc2ccccc2)c1)Nc1ccc(F)c(F)c1	32 µg/mL (≈ 94.3 µM)	8 µg/mL (≈ 23.6 µM)	26.7%
Cc1ccc(NC(=O)Cc2cccc(Oc3ccccc3)c2)nc1	32 µg/mL (≈ 101 µM)	8 µg/mL (≈ 25.1 µM)	12.2%
O=C(Cc1cccc(Oc2ccccc2)c1)Nc1ccc(OC(F)(F)F)cc1	32 µg/mL (≈ 82.6 µM)	16 µg/mL (≈ 41.3 µM)	4.71%
O=C(Cc1cccc(Oc2ccccc2)c1)Nc1ccc(Cl)c(Cl)c1	4 µg/mL (≈ 10.7 µM)	–	7%
O=C(Cc1cccc(Oc2ccccc2)c1)Nc1ccc(C(F)(F)F)cc1	32 µg/mL (≈ 86.2 µM)	8 µg/mL (≈ 21.5 µM)	10.3%
NNC(=O)c1ccncc1 [ISONIAZID]	0.0625 µg/mL (≈ 0.456 µM)	0.0625 µg/mL (≈ 0.456 µM)	3.51%
